# Measurements reported in ChEMBL document CHEMBL1122444, “Sulfonyliminoimidazolidines. A new class of oral hypoglycemic agents. 2. Mode of action and X-ray structure of 1-[[p-[2-(crotonylamino)ethyl]phenyl]sulfonyl]-3-cyclohexyl-2-iminoimidazolidine” (J Med Chem, 1983).
# Where “and” joins values, the source holds several entries; their conditions need not be identical. Equal entries are not always repeated.
# Tests used:
# Oryctolagus cuniculus [1] = organism: Oryctolagus cuniculus; experiment: In vitro insulin release was stimulated by the compound at a concentration of 0.03 mmol/L in rabbit pancreas; type: functional
# Procedure, shortened: (§1)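 Eight rabbit pancreas pieces, pooled from four rabbits per experiment, were incubated in bicarbonate-buffered medium containing 0.6 g/L glucose. Insulin per flask with compound was divided by basal release, taken as the mean of two preceding 20-min periods without compound. Results are mean ± SEM over n experiments.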
# Oryctolagus cuniculus [2] = organism: Oryctolagus cuniculus; experiment: In vitro insulin release was stimulated by the compound at a concentration of 0.1 mmol/L in rabbit pancreas; type: functional; procedure, shortened: as §1
# Oryctolagus cuniculus [3] = organism: Oryctolagus cuniculus; experiment: In vitro insulin release was stimulated by the compound at a concentration of 0.003 mmol/L in rabbit pancreas; type: functional; procedure, shortened: as §1
# Oryctolagus cuniculus [4] = organism: Oryctolagus cuniculus; experiment: In vitro insulin release was stimulated by the compound at a concentration of 0.3 mmol/L in rabbit pancreas; type: functional; procedure, shortened: as §1
# Oryctolagus cuniculus [5] = organism: Oryctolagus cuniculus; experiment: In vitro insulin release was stimulated by the compound at a concentration of 0.01 mmol/L in rabbit pancreas; type: functional; procedure, shortened: as §1
# Rattus norvegicus [6] = experiment: In vivo increase of plasma insulin in normal rats at a hypoglycemic dose of 0.18 mmol/kg; type: functional, organism-based
# Rattus norvegicus [7] = experiment: […] in normal rats at a hypoglycemic dose of 0.18 mmol/kg.; type: functional
# Rattus norvegicus [8] = organism: Rattus norvegicus; experiment: In vitro inhibition of glucose oxidation by the compound in isolated rat fat cells; type: functional, cell-based
# Procedure, shortened: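 Epididymal fat cells from five young rats (140–160 g) were isolated by collagenase digestion. They were incubated with D-[1-14C]glucose (40 nCi/flask, 0.1 g glucose/L) across a range of compound concentrations. IC50 was read graphically from % inhibition vs log concentration, reported as mean ± SEM over n experiments.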
# Rattus norvegicus [9] = experiment: Percent change in blood glucose in normal rats at a hypoglycemic dose of 2.0 mmol/kg. against control; type: functional
# Procedure, shortened: (§2)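 Female rats (175–195 g) were fasted 6–9 h and given compound orally as a suspension in 0.5% (w/v) methylcellulose (5 mL/kg). Blood glucose was measured enzymatically 45 min after dosing. Values are mean ± SEM, expressed as percent change against the control group.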
# Rattus norvegicus [10] = experiment: In vivo increase of plasma insulin in normal rats at a hypoglycemic dose of 2.0 mmol/kg; type: functional, organism-based
# Rattus norvegicus [11] = experiment: […] in normal rats at a hypoglycemic dose of 2.0 mmol/kg; type: functional
# Rattus norvegicus [12] = experiment: In vivo increase of plasma insulin in normal rats at a hypoglycemic dose of 0.17 mmol/kg.; type: functional, organism-based
# Oryctolagus cuniculus [13] = organism: Oryctolagus cuniculus; experiment: In vitro insulin release was stimulated by the compound at a concentration of 0.9 mmol/L in rabbit pancreas; type: functional; procedure, shortened: as §1
# Rattus norvegicus [14] = experiment: Blood glucose determined in normal rats at a hypoglycemic dose of 0.17 mmol/kg.
# Rattus norvegicus [15] = experiment: Percent change in blood glucose in normal rats at a hypoglycemic dose of 0.024 mmol/kg against control; type: functional; procedure, shortened: as §2
# Rattus norvegicus [16] = experiment: […] in normal rats at a hypoglycemic dose of 0.008 mmol/kg.; type: functional
# Rattus norvegicus [17] = experiment: Percent change in blood glucose in normal rats at a hypoglycemic dose of 0.008 mmol/kg against control; type: functional; procedure, shortened: as §2
# Rattus norvegicus [18] = experiment: […] in normal rats at a hypoglycemic dose of 0.072 mmol/kg.; type: functional
# Rattus norvegicus [19] = experiment: […] in normal rats at a hypoglycemic dose of 0.024 mmol/kg.; type: functional
# Rattus norvegicus [20] = experiment: In vivo increase of plasma insulin in normal rats at a hypoglycemic dose of […].; type: functional, organism-based
# Rattus norvegicus [21] = experiment: In vivo increase of plasma insulin in normal rats at a hypoglycemic dose of […]; type: functional, organism-based
# Oryctolagus cuniculus [22] = organism: Oryctolagus cuniculus; experiment: In vitro insulin release was stimulated by the compound at a concentration of 0.1 mmol/L; type: functional; procedure, shortened: as §1
# Rattus norvegicus [23] = experiment: Percent change in blood glucose in normal rats at a hypoglycemic dose of 0.072 mmol/kg against control; type: functional; procedure, shortened: as §2
# Rattus norvegicus [24] = experiment: Percent change in blood glucose in normal rats at a hypoglycemic dose of 0.008 mmol/kg. against control; type: functional; conditions: in the assay text read “plasma insulin” for “blood glucose”
# Rattus norvegicus [25] = experiment: In vivo increase of plasma insulin in normal rats at a hypoglycemic dose of 0.008 mmol/kg.; type: functional, organism-based
# Rattus norvegicus [26] = experiment: […] in normal rats at a hypoglycemic dose of 0.0084 mmol/kg; type: functional
# Rattus norvegicus [27] = experiment: […] in normal rats at a hypoglycemic dose of 0.028 mmol/kg.; type: functional
# Rattus norvegicus [28] = experiment: In vivo increase of plasma insulin in normal rats at a hypoglycemic dose of 0.0084 […]; type: functional, organism-based
# Rattus norvegicus [29] = organism: Rattus norvegicus; experiment: Percent change in blood glucose against control; type: functional; procedure, shortened: as §2
# Rattus norvegicus [30] = experiment: Percent change in plasma insulin in normal rats at a hypoglycemic dose of 0.0084 mmol/kg against control
# Rattus norvegicus [31] = organism: Rattus norvegicus; experiment: Percent change in plasma insulin against control; type: functional
# Rattus norvegicus [32] = experiment: In vivo increase of plasma insulin in normal rats at a hypoglycemic dose of 0.028 […]; type: functional, organism-based
# Rattus norvegicus [33] = experiment: […] in normal rats at a hypoglycemic dose of 0.60 mmol/kg; type: functional
# Rattus norvegicus [34] = experiment: In vivo increase of plasma insulin in normal rats at a hypoglycemic dose of 0.60 mmol/kg; type: functional, organism-based
# Rattus norvegicus [35] = experiment: Percent change in blood glucose in normal rats at a hypoglycemic dose of 0.60 mmol/kg against control; type: functional; procedure, shortened: as §2
# Rattus norvegicus [36] = experiment: Percent change in plasma insulin in normal rats at a hypoglycemic dose of 0.60 mmol/kg against control; type: functional
structure (smiles),measurement,setting,value
COc1cccc(C(=O)NCCc2ccc(S(=O)(=O)N3CCN(C4CCCCC4)C3=N)cc2)c1,Insulin release,Oryctolagus cuniculus [1],2.24
same,Insulin release,Oryctolagus cuniculus [2],3.13
same,Insulin release,Oryctolagus cuniculus [3],0.98
same,Insulin release,Oryctolagus cuniculus [4],3.66
same,Insulin release,Oryctolagus cuniculus [5],2.08
same,Plasma insulin,Rattus norvegicus [6],285 pM l-1
same,Blood glucose,Rattus norvegicus [7],3.08 mM
same,IC50,Rattus norvegicus [8],20 µM
N=C(N)NC(=N)NCCc1ccccc1 [PHENFORMIN],Change,Rattus norvegicus [9],-10% and -6%
same,Plasma insulin,Rattus norvegicus [10],86.1 pM l-1
same,Blood glucose,Rattus norvegicus [11],5.52 mM
same,IC50,Rattus norvegicus [8],180 µM
CCCCNC(=O)NS(=O)(=O)c1ccc(C)cc1 [TOLBUTAMIDE],Plasma insulin,Rattus norvegicus [12],278 pM l-1
same,Insulin release,Oryctolagus cuniculus [2],4.33
same,Insulin release,Oryctolagus cuniculus [3],0.95
same,Insulin release,Oryctolagus cuniculus [5],1.81
same,Insulin release,Oryctolagus cuniculus [13],4.23
same,Blood glucose,Rattus norvegicus [14],3.86 mmol/L
same,IC50,Rattus norvegicus [8],> 500 µM
CCCC(=O)NCCc1ccc(S(=O)(=O)N2CCN(C3CCCCC3)C2=N)cc1,Insulin release,Oryctolagus cuniculus [1],2.18
same,Change,Rattus norvegicus [15],-38%
same,Blood glucose,Rattus norvegicus [16],4.86 mM
same,Change,Rattus norvegicus [17],-17%
same,Insulin release,Oryctolagus cuniculus [3],1.02
same,Insulin release,Oryctolagus cuniculus [4],3.06
same,Insulin release,Oryctolagus cuniculus [5],1.84
same,Blood glucose,Rattus norvegicus [18],3.63 mM
same,Blood glucose,Rattus norvegicus [19],3.62 mM
same,Plasma insulin,Rattus norvegicus [20],310 pM l-1
same,Plasma insulin,Rattus norvegicus [21],396 pM l-1
same,Insulin release,Oryctolagus cuniculus [22],2.51
same,Change,Rattus norvegicus [23],-38%
same,Change,Rattus norvegicus [24],12%
same,Plasma insulin,Rattus norvegicus [25],108 pM l-1
same,IC50,Rattus norvegicus [8],71 µM
C/C=C/C(=O)NCCc1ccc(S(=O)(=O)N2CCN(C3CCCCC3)C2=N)cc1,Blood glucose,Rattus norvegicus [26],4.04 mM
same,Blood glucose,Rattus norvegicus [27],3.42 mM
same,Insulin release,Oryctolagus cuniculus [3],1.88
same,Insulin release,Oryctolagus cuniculus [4],1.82
same,Insulin release,Oryctolagus cuniculus [5],2.73
same,Plasma insulin,Rattus norvegicus [28],163 pM l-1
same,Change,Rattus norvegicus [29],-31% and -42%
same,Change,Rattus norvegicus [30],71%
same,Change,Rattus norvegicus [31],397%
same,Plasma insulin,Rattus norvegicus [32],476 pM l-1
same,IC50,Rattus norvegicus [8],180 µM
N=C1N(C2CCCCC2)CCN1S(=O)(=O)c1ccc(N)cc1,Blood glucose,Rattus norvegicus [33],4.66 mM
same,Insulin release,Oryctolagus cuniculus [1],1.74
same,Insulin release,Oryctolagus cuniculus [2],3.21
same,Insulin release,Oryctolagus cuniculus [3],1.01
same,Insulin release,Oryctolagus cuniculus [5],1.22
same,Plasma insulin,Rattus norvegicus [34],136 pM l-1
same,Change,Rattus norvegicus [35],-21%
same,Insulin release,Oryctolagus cuniculus [13],3.21
same,IC50,Rattus norvegicus [8],180 µM
same,Change,Rattus norvegicus [36],42%
